In ChEMBL document CHEMBL1157852, “Modulation of doxorubicin activity in cancer cells by conjugation with fatty acyl and terpenyl hydrazones” (Eur J Med Chem, 2010):
pIC50: −log10 of the molar value. The source made the active and inactive calls. The calls are words filed in the database; no cut-off is given here.

Tests used:
HL-60 [1] = assay: Induction of apoptosis in human HL60 cells assessed as appearance of intact mitochondria in cytosol at 5 uM after 6 hrs using JC1 dye relative to control; type: functional
In short: (§1)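 Mitochondrial membrane potential measured with JC-1. Cells exposed to 5 µM compound for 6 or 18 h, pelleted at 400 g, stained with 0.2× JC-1 at 37 °C for 15 min (HL-60) or 35 min (518A2), washed and resuspended in PBS. Red fluorescence (ex 585/em 590 nm) and green (ex 510/em 527 nm) read; red/green ratio relative to untreated controls (100%). Mean ± SD, four independent experiments.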

[2] = Cytotoxicity against human 518A2 cells after 72 hrs by MTT assay; type: functional, cell-based; settings: 518A2, 72 h
In short: (§2)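 MTT assay. Cells seeded and cultured 24 h, then exposed to compound for 24, 48 or 72 h. MTT added to a final 0.05% (HL-60, 518A2) or 0.1% (KB-V1, MCF-7) for 2 h. Formazan dissolved in 10% SDS/DMSO with 0.6% acetic acid; absorbance read at 570 nm against 630 nm background. Viability taken relative to untreated controls (100%). IC50 from concentration-response curves, mean ± SD of four independent experiments.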

[3] = Cytotoxicity against human 518A2 cells assessed as increase in ROS production at 5 uM after 72 hrs by NBT reduction assay relative to control; type: functional
In short: (§3)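 NBT assay. HL-60 cells (0.5×10⁶/mL) or trypsinised 518A2 cells (5×10⁴/mL) pre-incubated 24 h at 37 °C, then given compound at a final 5 µM for 24 or 72 h. Medium removed; cells incubated with 0.1% NBT for 1 h (HL-60) or 4 h (518A2). Diformazan dissolved in 2 M KOH/DMSO; A630 read against 405 nm. Given as % of untreated controls; double quadruplicates.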

[4] = Cytotoxicity against human 518A2 cells assessed as increase in ROS production at 5 uM after 24 hrs by NBT reduction assay relative to control; type: functional; in short: as §3
518A2 [5] = assay: Induction of apoptosis in human 518A2 cells assessed as increase of caspase 8 activity at 5 uM measured up to 12 hrs by luminometric assay; type: functional, cell-based
In short: (§4)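 HL-60 and 518A2 cells treated with 5 µM compound and sampled at intervals from 1 to 24 h. Lysed in 50 mM Tris-HCl pH 7.4, 150 mM NaCl, 1% Triton X-100 with protease inhibitors for 15 min at 4 °C, spun at 800 g. Protein measured by Bradford. Caspase-3/7, -8 and -9 activities read with luminogenic peptide substrates; reported as relative luminescence.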

[6] = Cytotoxicity against human vinblastine-resistant KBV1 cells after 72 hrs by MTT assay; type: functional, cell-based; settings: KB-V1, 72 h; in short: as §2
[7] = Cytotoxicity against human doxorubicin-resistant KBV1 cells by MTT assay; type: functional, KB-V1
518A2 [8] = assay: Induction of apoptosis in human 518A2 cells assessed as increase of ratio of Bax to Bcl-2 mRNA expression at 5 uM after 6 to 18 hrs by RT-PCR analysis; type: functional, cell-based
In short: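 518A2 cells exposed to 5 µM compound for 6 h or 18 h. bax and bcl-2 mRNA quantified by real-time PCR, normalised to GAPDH, and expressed as the bax/bcl-2 ratio.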

[9] = Cytotoxicity against human vinblastine-resistant KBV1 cells after 24 hrs by MTT assay; type: functional, cell-based; settings: KB-V1, 24 h; in short: as §2
[10] = Cytotoxicity against human 518A2 cells after 48 hrs by MTT assay; type: functional, cell-based; settings: 518A2, 48 h; in short: as §2
[11] = Cytotoxicity against human vinblastine-resistant KBV1 cells after 72 hrs by MTT assay in presence of 24 mM ABC transporter inhibitor verapamil hydrochloride; type: functional, cell-based; settings: KB-V1, 72 h, in the assay text read “24 uM” for “24 mM”
In short: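 MTT viability assay on P-gp-overexpressing KB-V1/Vbl cells with 24 µM verapamil hydrochloride added before the compound; 72 h exposure. Formazan read at 570/630 nm relative to untreated controls. IC50 from concentration-response curves, mean ± SD of four independent experiments.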

HL-60 [12] = assay: Induction of apoptosis in human HL60 cells assessed as increase of caspase 9 activity at 5 uM after 8 hrs by luminometric assay; type: functional, cell-based
In short: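 HL-60 leukaemia cells were treated with test compound and sampled at intervals from 1 to 24 h. Protein was measured by Bradford. Caspase-9 (Caspase-Glo 8 for line 1) was read from a luminogenic peptide substrate as relative luminescence.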

HL-60 [13] = assay: Cytotoxicity against human HL60 cells assessed as increase in ROS production at 5 uM after 24 hrs by NBT reduction assay relative to control; type: functional; in short: as §3
518A2 [14] = assay: Induction of apoptosis in human 518A2 cells assessed as increase of caspase 3 activity at 5 uM measured up to 12 hrs by luminometric assay; type: functional, cell-based; in short: as §4
MCF7 [15] = assay: Cytotoxicity against human topotecan-resistant MCF7 cells after 72 hrs by MTT assay in presence of […] BCRP inhibitor fumitremorgin C; type: functional, cell-based; settings: MCF7, 72 h
In short: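 MCF-7/Topo cells grown in E-MEM with 2.2 g/L NaHCO₃, 110 mg/L sodium pyruvate and 5% FCS. Cells were seeded, cultured 24 h, given fumitremorgin C, then exposed to compound for 72 h. MTT was added (final 0.1%) for 2 h, medium discarded, and formazan dissolved in 10% SDS/DMSO with 0.6% acetic acid. A570 (630 background) read versus untreated controls; IC50 from concentration-response curves; four independent experiments, mean ± SD.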

MCF7 [16] = assay: Cytotoxicity against human doxorubicin-resistant MCF7 cells by MTT assay; type: functional
MCF7 [17] = assay: Cytotoxicity against human topotecan-resistant MCF7 cells after 48 hrs by MTT assay; type: functional, cell-based; settings: MCF7, 48 h; in short: as §2
MCF7 [18] = assay: Cytotoxicity against human topotecan-resistant MCF7 cells after 24 hrs by MTT assay; type: functional, cell-based; settings: MCF7, 24 h; in short: as §2
HL-60 [19] = assay: Induction of apoptosis in human HL60 cells assessed as appearance of intact mitochondria in cytosol at 5 uM after 18 hrs using JC1 dye relative to control; type: functional; in short: as §1
[20] = Ratio of compound IC50 to doxorubicin IC50 for human doxorubicin-resistant KBV1 cells; type: functional
HL-60 [21] = assay: Induction of apoptosis in human HL60 cells assessed as increase of caspase 3 activity at 5 uM after 4 hrs by luminometric assay; type: functional, cell-based; in short: as §4
Nucleic Acid = assay: Binding affinity to Escherichia coli pBR322 DNA assessed as effect on DNA electrophoretic mobility at 5 to 25 uM after 24 hrs; type: nucleic-acid assay
In short: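 pBR322 plasmid DNA from a TE stock incubated with compound at 0, 5, 10 and 25 µM, in the dark at 37 °C for 24 h. Samples run on 1% agarose gel in 0.5× TBE for 4 h at 66 V. Read-out: shifts in mobility of the open circular and covalently closed circular forms.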

HL-60 [22] = assay: Cytotoxicity against human HL60 cells after 24 hrs by MTT assay; type: functional, cell-based; settings: HL-60, 24 h; in short: as §2
MCF7 [23] = assay: Ratio of compound IC50 to doxorubicin IC50 for human doxorubicin-resistant MCF7 cells; type: functional
518A2 [24] = assay: Induction of apoptosis in human 518A2 cells assessed as appearance of intact mitochondria in cytosol at 5 uM after 18 hrs using JC1 dye relative to control; type: functional; in short: as §1
518A2 [25] = assay: Induction of apoptosis in human 518A2 cells assessed as increase of caspase 9 activity at 5 uM after 8 to 12 hrs by luminometric assay; type: functional, cell-based; in short: as §4

Activity (Nucleic Acid): Active
Structure (SMILES): COc1cccc2c1C(=O)c1c(O)c3c(c(O)c1C2=O)C[C@@](O)(/C(CO)=N/NC(=O)CCCCCCCCCCC(=O)O[C@@H]1C[C@H](C)CC[C@H]1C(C)C)C[C@@H]3O[C@H]1C[C@H](N)[C@H](O)[C@H](C)O1.Cl
Activity (HL-60 [1]): 90%
pIC50 [2]: 7.22
Activity [3]: 38.3%
Activity [4]: 3.3%
Activity (518A2 [5]): inactive
pIC50 [6]: 5.06
Activity [7]: 200 nM
Activity (518A2 [8]): Active
pIC50 [9]: 4.52
pIC50 [10]: 6.80
pIC50 [11]: 6.17
Activity (HL-60 [12]): Active
Activity (HL-60 [13]): 3.8%
Activity (518A2 [14]): inactive
pIC50 (MCF7 [15]): 7.05
Activity (MCF7 [16]): 55 nM
pIC50 (MCF7 [17]): 5.59
pIC50 (MCF7 [18]): 5.15
Activity (HL-60 [19]): 23%
Ratio IC50 [20]: 1.6
Activity (HL-60 [21]): Active
pIC50 (HL-60 [22]): 6.52
Ratio IC50 (MCF7 [23]): 1.6
Activity (518A2 [24]): 71%
Activity (518A2 [25]): Active
